# Results from ChEMBL document CHEMBL1132465, “Design and synthesis of thrombin inhibitors: analogues of MD-805 with reduced stereogenicity and improved potency” (J Med Chem, 1999).
# Values joined by “and” are separate entries in the source; they are usually repeats but may differ in a detail not shown here. Equal values may be shown once.
# Columns and labels:
# Rattus norvegicus [1] = assay: Percentage inhibition on the platelet accumulation in the rat model of Arterial thrombosis at 3.0 dose (mg/kg); assay type: functional
# Outline: (§1)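 Rat dorsal aorta injury model. Rats received 111In-labelled platelets 24 h and 125I-fibrinogen 10 min before injury. The aorta was clamped with modified forceps for 1 min, then blood flowed 45 min. The vessel was excised, washed in 5% citrate and gamma-counted, and counts were converted to mg blood equivalents. Dosing was iv 1 min or sc 1 h before clamping. Result is % inhibition versus placebo accumulation, mean ± SEM, n = 5.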
# [2] = The compound was evaluated for the APTT value expressed as multiplies of control and was measured at the termination of the experiment (45 min later) in the rat model of arterial thrombosis at 2.0 dose (mg/kg); assay type: functional
# Outline: (§2)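 Rat arterial thrombosis model with sc dosing 1 h before clamping the dorsal aorta. Blood was taken via carotid cannula into one-tenth volume 3.8% trisodium citrate just before clamping and at termination, 45 min later. APTT was measured on plasma and expressed as a multiple of control, mean ± SEM, n = 5.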
# Rattus norvegicus [3] = assay: Percentage inhibition on venous stasis thrombosis in the rat at 1.0 dose (mg/kg); assay type: functional
# Outline: (§3)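 Rat acute venous stasis. The vessel was excised after 10 min and the thrombus weighed. Compound was dosed iv 2 min or sc 1 h before stasis. Result is % inhibition of mean control thrombus weight relative to placebo, mean ± SEM, n = 5.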
# [4] = The compound was evaluated for the APTT value expressed as multiplies of control and was measured at the termination of the experiment (45 min later) in the rat model of arterial thrombosis at 3.0 dose (mg/kg); assay type: functional; outline: as §2
# Chymotrypsinogen A = Chymotrypsinogen A (Bos taurus, UniProt P00766); assay: The compound was evaluated for the inhibitory activity against bovine Chymotrypsinogen
# Outline: (§4)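 Chromogenic assay run as for thrombin, with S-2222 (trypsin) or S-2586 (chymotrypsin) as substrate. Enzymes were bovine. Buffer was 0.05 M TRIS-HCl, pH 8.4. Compound stocks were in DMSO (final below 0.5%). Rate was read at 405 nm over 30 s. Ki came from double-reciprocal plots across a range of substrate concentrations.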
# Rattus norvegicus [5] = assay: Percentage inhibition on the f fibrinogen accumulation in the rat model of Arterial thrombosis at 30.0 dose (mg/kg); assay type: functional; outline: as §1
# Rattus norvegicus [6] = assay: Percentage inhibition on the platelet accumulation in the rat model of Arterial thrombosis at 10.0 dose (mg/kg); assay type: functional; outline: as §1
# Rattus norvegicus [7] = assay: Percentage inhibition on the f fibrinogen accumulation in the rat model of Arterial thrombosis at 1.0 dose (mg/kg); assay type: functional; outline: as §1
# Plasminogen = Plasminogen (Homo sapiens, UniProt P00747); assay: The compound was evaluated for the inhibitory activity against human plasmin
# Outline: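 Human plasmin, S-2251 chromogenic substrate, 0.05 M TRIS-HCl pH 8.4. Run like the thrombin assay: DMSO stock (final below 0.5%), initial rate at 405 nm over 30 s, substrate varied across a range. Ki was calculated from Lineweaver-Burk intercepts of control and inhibited curves.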
# Rattus norvegicus [8] = assay: Percentage inhibition on the f fibrinogen accumulation in the rat model of Arterial thrombosis at 3.0 dose (mg/kg); assay type: functional; outline: as §1
# [9] = TThe compound was evaluated for the APTT value expressed as multiplies of control and was measured at the termination of the experiment (45 min later) in the rat model of arterial thrombosis at 10.0d ose (mg/kg); assay type: functional; outline: as §2
# Rattus norvegicus [10] = assay: Percentage inhibition on the platelet accumulation in the rat model of Arterial thrombosis at 30.0 dose (mg/kg); assay type: functional; outline: as §1
# Rattus norvegicus [11] = assay: Percentage inhibition on the platelet accumulation in the rat model of Arterial thrombosis at 2.0 dose (mg/kg); assay type: functional; outline: as §1
# Rattus norvegicus [12] = assay: Percentage inhibition on venous stasis thrombosis in the rat at 3.0 dose (mg/kg); assay type: functional; outline: as §3
# [13] = The compound was evaluated for the dose to double the control plasma APTT value in the human plasma; assay type: functional
# Outline: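 Human blood was anticoagulated with one-tenth volume 3.8% trisodium citrate and centrifuged at 1300g for 20 min to give platelet-poor plasma. Plasma was spiked with compound at 0 to about 150 μM. It was activated 5 min at 37 °C with bovine cephalin (ellagic acid) reagent, and clotting was started with 20 mM CaCl2. Clot time was read on a coagulometer. Concentration doubling APTT was read from a concentration–APTT plot.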
# Rattus norvegicus [14] = assay: Percentage inhibition on venous stasis thrombosis in the rat at 0.1 dose (mg/kg); assay type: functional; outline: as §3
# [15] = The compound was evaluated for the APTT value expressed as multiplies of control and was measured at the termination of the experiment (45 min later) in the rat model of arterial thrombosis at 30.0 dose (mg/kg); assay type: functional; outline: as §2
# Rattus norvegicus [16] = assay: Percentage inhibition on the f fibrinogen accumulation in the rat model of Arterial thrombosis at 2.0 dose (mg/kg); assay type: functional; outline: as §1
# Rattus norvegicus [17] = assay: Percentage inhibition on the f fibrinogen accumulation in the rat model of Arterial thrombosis at 10.0 dose (mg/kg); assay type: functional; outline: as §1
# Rattus norvegicus [18] = assay: Percentage inhibition on venous stasis thrombosis in the rat at 2.0 dose (mg/kg); assay type: functional; outline: as §3
# Rattus norvegicus [19] = assay: Percentage inhibition on venous stasis thrombosis in the rat at 6.0 dose (mg/kg); assay type: functional; outline: as §3
# [20] = TThe compound was evaluated for the APTT value expressed as multiplies of control and was measured at the termination of the experiment (45 min later) in the rat model of arterial thrombosis at 1.0 dose (mg/kg); assay type: functional; outline: as §2
# Rattus norvegicus [21] = assay: Percentage inhibition on venous stasis thrombosis in the rat at 0.05 dose (mg/kg); assay type: functional; outline: as §3
# Rattus norvegicus [22] = assay: Percentage inhibition on the platelet accumulation in the rat model of Arterial thrombosis at 0.3 dose (mg/kg); assay type: functional; outline: as §1
# Trypsin II = molecular target: T1, Trypsin II (Bos taurus, UniProt Q29463); assay: The compound was evaluated for the inhibitory activity against bovine trypsin; outline: as §4
# T1 sequence (Q29463 whole entry): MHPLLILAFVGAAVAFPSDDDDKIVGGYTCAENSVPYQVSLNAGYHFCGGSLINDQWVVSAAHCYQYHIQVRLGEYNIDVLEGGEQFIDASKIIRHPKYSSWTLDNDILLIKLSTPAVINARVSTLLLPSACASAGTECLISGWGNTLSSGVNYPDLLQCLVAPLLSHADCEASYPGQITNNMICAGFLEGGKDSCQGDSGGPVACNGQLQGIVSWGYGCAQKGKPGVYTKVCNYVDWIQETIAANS
# Plasminogen, sequence (P00747 97-580 limits assumed): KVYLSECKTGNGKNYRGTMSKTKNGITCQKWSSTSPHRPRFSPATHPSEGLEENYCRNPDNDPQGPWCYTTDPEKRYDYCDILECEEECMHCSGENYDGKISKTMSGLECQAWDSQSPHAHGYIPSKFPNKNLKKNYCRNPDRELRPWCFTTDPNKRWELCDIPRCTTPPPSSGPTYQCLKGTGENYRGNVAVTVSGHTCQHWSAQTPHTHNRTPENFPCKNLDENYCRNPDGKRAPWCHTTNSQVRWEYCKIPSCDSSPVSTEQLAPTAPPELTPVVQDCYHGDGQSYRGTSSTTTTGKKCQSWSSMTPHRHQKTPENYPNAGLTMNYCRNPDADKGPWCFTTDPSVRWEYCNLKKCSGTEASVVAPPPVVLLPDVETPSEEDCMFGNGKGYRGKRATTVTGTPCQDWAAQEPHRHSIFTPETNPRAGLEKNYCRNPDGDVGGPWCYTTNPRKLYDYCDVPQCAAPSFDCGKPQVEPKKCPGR
# Plasminogen, sequence (P00747 581-810 limits assumed): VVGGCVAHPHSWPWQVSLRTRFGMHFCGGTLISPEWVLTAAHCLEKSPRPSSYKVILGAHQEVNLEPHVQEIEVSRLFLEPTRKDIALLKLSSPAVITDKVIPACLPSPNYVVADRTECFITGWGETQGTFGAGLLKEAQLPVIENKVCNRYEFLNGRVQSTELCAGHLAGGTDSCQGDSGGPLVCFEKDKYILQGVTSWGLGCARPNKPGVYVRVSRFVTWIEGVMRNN
smiles,measurement,setting,value
CC1(C)CNc2c(cccc2S(=O)(=O)NC(CCCN=C(N)N)C(=O)N2CCC(CCO)CC2)C1 (stereo not given),Inhibition,Rattus norvegicus [1],94.4% and 82% and 61.2%
same,APTT,[2],1.5 and 1
same,Inhibition,Rattus norvegicus [3],100% and 50%
same,APTT,[4],1.5 and 1.3
same,Ki,Chymotrypsinogen A,> 83 µM
same,Inhibition,Rattus norvegicus [5],49.9%
same,Inhibition,Rattus norvegicus [6],68.3%
same,Inhibition,Rattus norvegicus [7],24.2%
same,Ki,Plasminogen,210 µM
same,Inhibition,Rattus norvegicus [8],28.8%
same,APTT,[9],1.7
same,Inhibition,Rattus norvegicus [10],69.8%
same,Inhibition,Rattus norvegicus [11],38.5%
same,Inhibition,Rattus norvegicus [12],71.7%
same,IC200,[13],1.9 µM
same,Inhibition,Rattus norvegicus [14],45.1%
same,APTT,[15],2.5
same,Inhibition,Rattus norvegicus [16],3.5%
same,Inhibition,Rattus norvegicus [17],45.5%
same,Inhibition,Rattus norvegicus [18],79.8%
same,Inhibition,Rattus norvegicus [19],95.2%
same,APTT,[20],1
same,Inhibition,Rattus norvegicus [21],2.3%
same,Inhibition,Rattus norvegicus [22],58% and 36.4%
same,Ki,Trypsin II,7.1 µM
